Laboratory results taken from ChEMBL document CHEMBL5724801, “EUbOPEN Chemogenomics Library - Multiplex” (2024).
Where “and” joins values, the source holds several entries; their conditions need not be identical. Equal values may be shown once.

Tested on: HEK-293T
Experiment: Multiplex assay against HEK293T
Type: toxicity, cell-based
Conditions: human
How it was run: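 Cells were classed with CellPathfinder machine-learning gating, first as Hoechst high-intensity objects or normal cells, then (normal cells) as healthy, pyknosed or fragmented nuclei, and finally (pyknosed cells) as mitotic or apoptotic. Staining of live cells at seeding used Hoechst33342, BioTracker Green Microtubule Cytoskeleton Dye, MitoTracker Red and Annexin V Alexa Fluor 680, with imaging on a CQ1 microscope at 37°C and 5% CO2 after compound addition. Tubulin, mitochondrial-mass and membrane-permeability phenotypes are per cents of healthy-nucleus cells.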

[1] = 12 h, 1 µM, compound concentration 1 uM
[2] = 12 h, 10 µM, compound concentration 10 uM
[3] = 24 h, 1 µM, compound concentration 1 uM
[4] = 24 h, 10 µM, compound concentration 10 uM
[5] = 48 h, 1 µM, compound concentration 1 uM
[6] = 48 h, 10 µM, compound concentration 10 uM

`C[C@H](NC(=O)c1c(C(F)F)nn(C)c1Oc1cccc(C(F)(F)F)c1)c1ccc(C(=O)O)cc1` [PALUPIPRANT] was tested, and the “Population Apoptotic (%)” value [1] was 40% and 27%, the “Population Fragmented Nuclei (%)” value [1] was 6% and the “Population Healthy Nuclei (%)” value [1] was 80% and 83%. The “Population Hoechst High Intensity Objects (%)” value [1] was 7% and 5%, the “Population Membrane Permeable-Phenotype (%)” value [1] was 0% and the “Population Mitochondria Different-Phenotype (%)” value [1] was 44% and 60%. The “Population Mitotic Cells (%)” value [1] was 59% and 72%, the “Population Normal (%)” value [1] was 92% and 94% and the “Population Pyknosed Nuclei (%)” value [1] was 13% and 10%. For the same compound, the “Population Tubulin-Different-Phenotype (%)” value [1] was 28%, the “Total Cell Count” value [1] was 407 and 475 and the “Population Apoptotic (%)” value [2] was 38% and 60%. For the same compound, the “Population Fragmented Nuclei (%)” value [2] was 7% and 5%, the “Population Healthy Nuclei (%)” value [2] was 76% and 77% and the “Population Hoechst High Intensity Objects (%)” value [2] was 7% and 10%. The “Population Membrane Permeable-Phenotype (%)” value [2] was 0%, the “Population Mitochondria Different-Phenotype (%)” value [2] was 55% and 68% and the “Population Mitotic Cells (%)” value [2] was 61% and 40%. The “Population Normal (%)” value [2] was 92% and 89%, the “Population Pyknosed Nuclei (%)” value [2] was 16% and 17% and the “Population Tubulin-Different-Phenotype (%)” value [2] was 40% and 27%. For the same compound, the “Total Cell Count” value [2] was 371 and 293, the “Population Apoptotic (%)” value [3] was 36% and 46% and the “Population Fragmented Nuclei (%)” value [3] was 9% and 7%. For the same compound, the “Population Healthy Nuclei (%)” value [3] was 80% and 83%, the “Population Hoechst High Intensity Objects (%)” value [3] was 5% and 4% and the “Population Membrane Permeable-Phenotype (%)” value [3] was 1% and 0%. For the same compound, the “Population Mitochondria Different-Phenotype (%)” value [3] was 27% and 35%, the “Population Mitotic Cells (%)” value [3] was 63% and 53% and the “Population Normal (%)” value [3] was 94% and 95%. For the same compound, the “Population Pyknosed Nuclei (%)” value [3] was 10% and 9%, the “Population Tubulin-Different-Phenotype (%)” value [3] was 18% and 19% and the “Total Cell Count” value [3] was 527 and 604. For the same compound, the “Population Apoptotic (%)” value [4] was 26% and 55%, the “Population Fragmented Nuclei (%)” value [4] was 9% and 7% and the “Population Healthy Nuclei (%)” value [4] was 74% and 79%. For the same compound, the “Population Hoechst High Intensity Objects (%)” value [4] was 3% and 7%, the “Population Membrane Permeable-Phenotype (%)” value [4] was 0% and the “Population Mitochondria Different-Phenotype (%)” value [4] was 46% and 52%. For the same compound, the “Population Mitotic Cells (%)” value [4] was 73% and 44%, the “Population Normal (%)” value [4] was 96% and 92% and the “Population Pyknosed Nuclei (%)” value [4] was 16% and 13%. For the same compound, the “Population Tubulin-Different-Phenotype (%)” value [4] was 29% and 19%, the “Total Cell Count” value [4] was 465 and 353 and the “Population Apoptotic (%)” value [5] was 25% and 21%. The “Population Fragmented Nuclei (%)” value [5] was 13% and 14%, the “Population Healthy Nuclei (%)” value [5] was 79% and 78% and the “Population Hoechst High Intensity Objects (%)” value [5] was 2% and 4%. For the same compound, the “Population Membrane Permeable-Phenotype (%)” value [5] was 1% and 0%, the “Population Mitochondria Different-Phenotype (%)” value [5] was 17% and 18% and the “Population Mitotic Cells (%)” value [5] was 75% and 78%. The “Population Normal (%)” value [5] was 97% and 95%, the “Population Pyknosed Nuclei (%)” value [5] was 7% and 6% and the “Population Tubulin-Different-Phenotype (%)” value [5] was 13% and 9%. The “Total Cell Count” value [5] was 916 and 867, the “Population Apoptotic (%)” value [6] was 29% and 28% and the “Population Fragmented Nuclei (%)” value [6] was 18% and 15%. The “Population Healthy Nuclei (%)” value [6] was 75% and 77%, the “Population Hoechst High Intensity Objects (%)” value [6] was 1% and 3% and the “Population Membrane Permeable-Phenotype (%)” value [6] was 1% and 0%. The “Population Mitochondria Different-Phenotype (%)” value [6] was 24% and 28%, the “Population Mitotic Cells (%)” value [6] was 70% and 71% and the “Population Normal (%)” value [6] was 98% and 96%. For the same compound, the “Population Pyknosed Nuclei (%)” value [6] was 6%, the “Population Tubulin-Different-Phenotype (%)” value [6] was 16% and 17% and the “Total Cell Count” value [6] was 821 and 554.

`CC[C@@H](C)Nc1nc(C)nc2c(-c3ccc(OC)nc3C)c(C)nn12` [PEXACERFONT] was tested, and the “Population Apoptotic (%)” value [1] was 33% and 47%, the “Population Fragmented Nuclei (%)” value [1] was 7% and 5% and the “Population Healthy Nuclei (%)” value [1] was 79% and 82%. For the same compound, the “Population Hoechst High Intensity Objects (%)” value [1] was 6% and 8%, the “Population Membrane Permeable-Phenotype (%)” value [1] was 0% and the “Population Mitochondria Different-Phenotype (%)” value [1] was 45% and 61%. The “Population Mitotic Cells (%)” value [1] was 66% and 52%, the “Population Normal (%)” value [1] was 93% and 91% and the “Population Pyknosed Nuclei (%)” value [1] was 13% and 11%. The “Population Tubulin-Different-Phenotype (%)” value [1] was 34% and 31%, the “Total Cell Count” value [1] was 399 and 314 and the “Population Apoptotic (%)” value [2] was 38% and 41%. For the same compound, the “Population Fragmented Nuclei (%)” value [2] was 6% and 9%, the “Population Healthy Nuclei (%)” value [2] was 75% and 74% and the “Population Hoechst High Intensity Objects (%)” value [2] was 8% and 11%. The “Population Membrane Permeable-Phenotype (%)” value [2] was 0% and 1%, the “Population Mitochondria Different-Phenotype (%)” value [2] was 59% and 75% and the “Population Mitotic Cells (%)” value [2] was 61% and 58%. The “Population Normal (%)” value [2] was 91% and 88%, the “Population Pyknosed Nuclei (%)” value [2] was 17% and 16% and the “Population Tubulin-Different-Phenotype (%)” value [2] was 54% and 55%. The “Total Cell Count” value [2] was 451 and 321, the “Population Apoptotic (%)” value [3] was 24% and 45% and the “Population Fragmented Nuclei (%)” value [3] was 8% and 13%. The “Population Healthy Nuclei (%)” value [3] was 79% and 76%, the “Population Hoechst High Intensity Objects (%)” value [3] was 3% and 7% and the “Population Membrane Permeable-Phenotype (%)” value [3] was 0%. For the same compound, the “Population Mitochondria Different-Phenotype (%)” value [3] was 26% and 34%, the “Population Mitotic Cells (%)” value [3] was 75% and 54% and the “Population Normal (%)” value [3] was 96% and 92%. The “Population Pyknosed Nuclei (%)” value [3] was 11% and 9%, the “Population Tubulin-Different-Phenotype (%)” value [3] was 21% and 15% and the “Total Cell Count” value [3] was 508 and 387. The “Population Apoptotic (%)” value [4] was 37% and 33%, the “Population Fragmented Nuclei (%)” value [4] was 6% and 7% and the “Population Healthy Nuclei (%)” value [4] was 79% and 78%. For the same compound, the “Population Hoechst High Intensity Objects (%)” value [4] was 7% and 13%, the “Population Membrane Permeable-Phenotype (%)” value [4] was 1% and 0% and the “Population Mitochondria Different-Phenotype (%)” value [4] was 46% and 70%. For the same compound, the “Population Mitotic Cells (%)” value [4] was 62% and 66%, the “Population Normal (%)” value [4] was 92% and 86% and the “Population Pyknosed Nuclei (%)” value [4] was 14%. For the same compound, the “Population Tubulin-Different-Phenotype (%)” value [4] was 52% and 48%, the “Total Cell Count” value [4] was 612 and 371 and the “Population Apoptotic (%)” value [5] was 26% and 41%. The “Population Fragmented Nuclei (%)” value [5] was 12% and 10%, the “Population Healthy Nuclei (%)” value [5] was 80% and the “Population Hoechst High Intensity Objects (%)” value [5] was 2%. For the same compound, the “Population Membrane Permeable-Phenotype (%)” value [5] was 0% and 1%, the “Population Mitochondria Different-Phenotype (%)” value [5] was 22% and 27% and the “Population Mitotic Cells (%)” value [5] was 73% and 58%. The “Population Normal (%)” value [5] was 97%, the “Population Pyknosed Nuclei (%)” value [5] was 7% and 9% and the “Population Tubulin-Different-Phenotype (%)” value [5] was 20% and 19%. The “Total Cell Count” value [5] was 816 and 520, the “Population Apoptotic (%)” value [6] was 40% and the “Population Fragmented Nuclei (%)” value [6] was 13% and 10%. The “Population Healthy Nuclei (%)” value [6] was 77% and 72%, the “Population Hoechst High Intensity Objects (%)” value [6] was 7% and 18% and the “Population Membrane Permeable-Phenotype (%)” value [6] was 1% and 0%. For the same compound, the “Population Mitochondria Different-Phenotype (%)” value [6] was 45% and 53%, the “Population Mitotic Cells (%)” value [6] was 59% and 60% and the “Population Normal (%)” value [6] was 92% and 81%. For the same compound, the “Population Pyknosed Nuclei (%)” value [6] was 9% and 17%, the “Population Tubulin-Different-Phenotype (%)” value [6] was 38% and 36% and the “Total Cell Count” value [6] was 692 and 390.
